Compound activity as filed in PubChem.
The list is not random: actives were taken first. Their share in the collection is about 2.5%.
SENP6 block = SENP6 protease inhibitors, primary screen, biochemical, luminescence, uHTS; actives 1.8% (n = 330,000); inhibition, % at 10 µM; Recombinant SENP6 catalytic domain, aminoluciferin luminescence; Sentrin-specific protease 6 (Homo sapiens), Q9GZR1; AID 2599, 2010;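 active means inhibition above about 50% at the single tested dose, limit read from the data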;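 further: plate controls were DMSO wells with enzyme for no effect and DMSO wells lacking enzyme for full effect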
Target sequence (Q9GZR1 628-1112 limits assumed): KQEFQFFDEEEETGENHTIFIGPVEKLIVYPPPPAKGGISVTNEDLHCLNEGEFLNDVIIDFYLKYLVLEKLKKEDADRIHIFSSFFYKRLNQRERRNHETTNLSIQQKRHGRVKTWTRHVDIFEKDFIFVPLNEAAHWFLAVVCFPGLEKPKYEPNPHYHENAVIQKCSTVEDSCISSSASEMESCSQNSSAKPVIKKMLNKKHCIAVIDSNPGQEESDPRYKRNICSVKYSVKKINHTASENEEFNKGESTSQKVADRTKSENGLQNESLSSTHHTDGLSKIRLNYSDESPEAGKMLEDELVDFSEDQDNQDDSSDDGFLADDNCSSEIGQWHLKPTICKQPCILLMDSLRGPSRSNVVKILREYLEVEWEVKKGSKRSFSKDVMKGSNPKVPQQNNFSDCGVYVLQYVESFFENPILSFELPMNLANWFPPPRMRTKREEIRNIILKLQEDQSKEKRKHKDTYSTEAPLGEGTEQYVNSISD
SENP8 block-1 = human SENP8 protease inhibitors, primary screen, biochemical, fluorescence, Nedd8 protein substrate, uHTS; AID 602440, 2012; actives 0.64% (n = 360,000); inhibition, % at 20 µM; recombinant SENP8; in the data active means inhibition mostly above about 40%, no sharp cut-off; inactive means mostly below about 27%
SENP8 block-2 = SENP8 protease inhibitors, primary screen, biochemical, luminescence; Sentrin-specific protease 8 (Homo sapiens), Q96LD8; actives 1.2% (n = 330,000); inhibition, % at 10 µM; purified SENP8, Z-RLRGG-aminoluciferin cleavage; in the data active means inhibition above about 50%
SENP1 inh = human SENP1 catalytic domain inhibitors, primary screen, biochemical, FRET, uHTS; recombinant SENP1 catalytic domain, CyPet-SUMO1-YPet FRET cleavage; actives 0.21% (n = 360,000); inhibition, % at 10 µM;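 active means inhibition at least 30% at 10 µM, raw YFP signal under a set limit, fluorescence ratio 0.5 to 1.5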;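 further: 0% = enzyme with DMSO and 100% = no enzyme wells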
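Test system: hSENP1 catalytic domain, recombinant; Amount: 20 pM final SENP1 enzyme; Medium: Tris pH 8 buffer plus EDTA, NaCl, BME, BSA, NP40, catalase; Schedule: 50 min enzyme reaction, room temperature, light-protected; Technique: FRET fluorescence in CFP and YFP emission channels; Controls: no-enzyme wells low, DMSO-plus-enzyme wells high control.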
SENP7 inh = SENP7 protease inhibitors, primary screen, biochemical, luminescence, uHTS; recombinant SENP7, Z-RLRGG-aminoluciferin luminescence, 40 min; inhibition, % at 5 µM; actives 1.5% (n = 330,000);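 active means inhibition above about 50% at the single test dose, limit read from the data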;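 further: plate controls were DMSO with enzyme for no effect and no enzyme buffer wells for full effect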
SENP8 conf = SENP8 protease inhibitors, retest, confirmation, biochemical, luminescence, single concentration; actives 40% (n = 6,200); shares compounds with SENP7 inh; AID 488912, 2010; inhibition, % at 12.5 µM; Recombinant SENP8, Z-RLRGG-aminoluciferin luminescence, 60 min;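 active means mean inhibition across replicates above about 50%, limit read from the data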
SENP6 confirm = SENP6 protease inhibitors, confirmation, biochemical, luminescence, single concentration | shares compounds with SENP7 inh | recombinant SENP6, Z-RLRGG-aminoluciferin luminescence | inhibition, % at 12.5 µM | actives 58% (n = 6,200) | AID 488915, 2010
SENP7 confirm = SENP7 protease inhibitors, retest, confirmation, biochemical, luminescence, single concentration; shares compounds with SENP7 inh; recombinant SENP7, Z-RLRGG-aminoluciferin luminescence, 40 min; inhibition, % at 12.5 µM; actives 69% (n = 6,200)
Casp3 SENP sel = caspase-3 protease inhibitors, confirmation, selectivity assay for SENP inhibitor project, biochemical, single concentration | inhibition, % at 12.5 µM | shares compounds with SENP7 inh | AID 488918, 2010 | purified caspase-3, Z-DEVD-aminoluciferin luminescence, 60 min | actives 60% (n = 6,200);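 active means mean inhibition above about 50%, limit read from the data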;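 further: plate controls were enzyme with DMSO for no effect and wells without caspase-3 for full effect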
Target sequence (P42574 28-227 limits assumed): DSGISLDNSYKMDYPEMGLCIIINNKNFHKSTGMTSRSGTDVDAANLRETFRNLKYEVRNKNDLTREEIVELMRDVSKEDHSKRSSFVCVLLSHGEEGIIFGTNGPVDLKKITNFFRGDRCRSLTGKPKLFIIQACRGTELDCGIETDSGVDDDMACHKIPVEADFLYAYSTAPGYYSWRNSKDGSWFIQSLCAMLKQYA
SENP luc ctr = luminescence interference (SENP counter-screen); shares compounds with SENP7 inh; Pre-incubated SENP8/Z-RLRGG-aminoluciferin, luciferase luminescence interference; inhibition, % at 12.5 µM; actives 39% (n = 6,200);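 active means mean inhibition above about 50% when retested at one dose, limit read from the data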;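 further: plate controls were DMSO wells with completed reaction for no effect and substrate without enzyme for full effect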
* marks the source's active call; other numbers are inactive results; / = no result given.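 How the source made its calls, unless noted: active means mean inhibition above about 50% in the one-dose retest (limit read from the data); inactive means the rest.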

SMILES	SENP6 block	SENP8 block-1	SENP8 block-2	SENP1 inh	SENP7 inh	SENP8 conf	SENP6 confirm	SENP7 confirm	Casp3 SENP sel	SENP luc ctr
CCOc1cc(C=O)cc(N=Nc2cccc([N+](=O)[O-])c2)c1O	83.3*	21.9	82.1*	5.0	47.4	-5.6	44.8	21.6	48.2	-2.3
COc1ccc(/C(N)=N/OC(=O)C2CCCCC2)cc1	26.5	-11.2	26.4	-0.2	68.2*	-16.9	10.5	60.7*	17.4	17.7
O=C1OC(c2ccccc2)=C/C1=C/c1cccs1	59.3*	11.2	38.1	-21.4	57.1*	24.0	36.8	46.5	35.2	20.5
O=C(COc1ccc(C(=O)NCC2CCCO2)cc1)Nc1cccc(C(F)(F)F)c1 (centres undefined)	-18.1	9.7	4.8	0.8	-4.8	/	/	/	/	/
O=C1c2ccccc2C(=O)c2c(O)c(O)cc(O)c21	13.8	18.3	9.8	5.5	5.9	/	/	/	/	/
Oc1nc(Nc2ccccc2)sc1/C=C1\C=Nc2ccccc21	64.2*	-32.7	34.4	-141.5	50.8*	13.3	34.2	55.1*	14.8	5.2
Cc1ccc(Sc2ncccc2N)cc1	67.4*	-32.4	20.2	-12.9	25.2	-25.2	-16.0	-12.4	-10.1	-4.5
COC(=O)CCCC1=CC2=CC(=O)C(C)(OC(=O)c3cccs3)C(=O)C2=CN1Cc1ccccc1 (centres undefined)	24.9	12.8	15.6	-36.9	5.5	/	/	/	/	/
COCCCNC(=O)CSc1nc2ccccc2c(=O)n1CCc1ccc(S(N)(=O)=O)cc1	-6.3	3.9	-2.9	1.2	-11.0	/	/	/	/	/
Cc1ccc(-c2noc(-c3ccccc3F)n2)cc1	95.8*	6.8	76.1*	-1.0	96.6*	73.4*	94.6*	101.3*	85.1*	68.4*
COc1ccc(C(=O)Nc2ccc(N3CCCC3)cc2)cc1	-11.7	-11.7	-4.1	-1.1	2.3	/	/	/	/	/
Clc1ccc2nc(-c3ccc4c(c3)OCO4)cn2c1	75.4*	-416.4	78.2*	-0.4	79.3*	28.8	86.0*	69.7*	63.8*	11.1
CC(=O)Nc1ccc(-c2csc(-c3cccnc3)n2)cc1	40.8	-264.2	26.8	-1.0	51.4*	24.2	48.3	83.9*	62.0*	11.9
CCOC(=O)c1cnc2c(-c3ccccc3)cnn2c1N	-46.5	-292.8	5.8	2.1	72.1*	11.5	19.1	10.1	13.1	1.3
Cc1nc(-c2ccc3c(c2)OCO3)cs1	-4.6	6.3	-7.9	1.5	5.8	/	/	/	/	/
COc1cc2ccc(C(=O)O)cc2cc1OC	/	12.1	/	0.4	/	/	/	/	/	/
O=C(NCCCN1CCOCC1)c1sc2cc([N+](=O)[O-])ccc2c1Cl	62.4*	13.4	4.9	3.5	-1.5	-7.7	-5.3	-9.4	4.5	0.1
Clc1ccc(CN=C2Nc3ccccc3CS2)cc1	69.5*	11.3	44.3	-0.1	59.9*	65.6*	67.6*	87.2*	48.2	79.7*
Cc1c(NC(=O)C(C)OC(=O)/C=C/c2ccc3c(c2)OCO3)c(=O)n(-c2ccccc2)n1C (centres undefined)	-12.5	-411.1	9.5	0.5	0.1	/	/	/	/	/
Cc1cc(C)nc(/N=C(\N)Nc2ccccc2-c2ccccc2)n1	-11.1	9.0	-4.4	1.3	-3.9	/	/	/	/	/
CC1CCCCN1C(=O)C1COc2ccccc2O1 (centres undefined)	-22.3	11.4	-2.6	1.4	0.4	/	/	/	/	/
O=C(Nc1ccccc1)C(=O)Nc1cccnc1	76.4*	26.5	68.8*	0.2	85.8*	2.1	25.7	67.4*	73.3*	8.2
CCOC(=O)N=Nc1c(O)n(CC(=O)OC)c2ccccc12	1.5	19.7	-2.0	0.3	-4.5	/	/	/	/	/
c1ccc(CN2CCN(c3ncccn3)CC2)cc1	-20.5	11.5	-9.2	1.5	-0.7	/	/	/	/	/
CC/C=C(\NC(C)=O)c1ccccc1	-11.6	8.7	-0.5	2.6	-0.6	/	/	/	/	/
SMILES	SENP6 block	SENP8 block-1	SENP8 block-2	SENP1 inh	SENP7 inh	SENP8 conf	SENP6 confirm	SENP7 confirm	Casp3 SENP sel	SENP luc ctr
CCCCN(CC(=O)NCCOC)C(=O)Cn1nnc2ccccc21	-15.1	-0.7	-7.4	0.7	6.4	/	/	/	/	/
Oc1ccccc1C=NCCCCCCN=Cc1ccccc1O	69.3*	9.1	58.6*	-7.2	-3.2	14.8	29.5	37.8	31.2	10.2
Cc1ccc(C)c(S(=O)(=O)/N=C2\C=C(NS(=O)(=O)c3ccccc3)C(=O)c3ccccc32)c1	55.1*	72.6*	36.1	1.0	11.5	2.2	29.3	-2.3	5.6	1.2
C=C1C[C@H](O[C@@H]2O[C@H](CO)[C@@H](O)[C@H](O)[C@H]2O)[C@@H]2[C@H](OC(=O)[C@H]2C)[C@H]2[C@H](C)[C@H](O)C[C@@H]12	1.8	18.6	5.8	0.9	-2.5	/	/	/	/	/
CC(C)C[C@H](N)C(=O)N1CCC(C(=O)N[C@H](C(=O)NCc2ccc(F)cc2)C(C)C)CC1	-17.4	8.2	-5.3	1.1	-7.9	/	/	/	/	/
CSc1ncccc1C(=O)OCc1ccccc1	53.7*	21.2	25.6	0.8	17.6	9.1	19.3	59.9*	32.0	31.5
COc1cc(C(=O)Nc2ccc3c(c2)OCCO3)ccc1OC(F)F	82.2*	11.2	62.4*	2.2	77.0*	6.0	71.2*	90.0*	75.9*	75.2*
O=C(NC(=S)NNS(=O)(=O)c1ccccc1)c1ccc([N+](=O)[O-])cc1	-8.3	10.9	-5.6	1.3	-1.8	/	/	/	/	/
CCCCn1nnnc1C1(C)CCC(=O)N1CCOc1ccccc1 (centres undefined)	/	20.5	/	0.4	/	/	/	/	/	/
C/C(=N\NC(=O)c1ccco1)c1ccc(-c2ccccc2)cc1	66.6*	11.5	55.4*	-1.2	84.6*	8.1	34.2	45.4	37.1	15.5
CCN1CCCC1CNC(=O)C(=O)NCCc1ccc(OC)c(OC)c1 (centres undefined)	5.8	7.4	3.6	-1.4	-5.3	/	/	/	/	/
CCC(C)(C)NC(=O)C(c1ccccn1)N(C(=O)c1csnn1)c1ccc(C)cc1 (centres undefined)	-9.6	-3.4	-1.9	1.0	-11.2	/	/	/	/	/
Cc1cc(C)n(CCCNC(=O)c2ccc(C)c(S(=O)(=O)N3CCOCC3)c2)n1	2.2	1.2	6.2	0.2	-0.2	/	/	/	/	/
